Converted amounts (≈) assume the structure as drawn. The source made the active and inactive calls. The rule behind the calls is not given here. Where a SMILES comes first, the peptide text is derived from it.
What was measured:
[1] = system: Bacillus spizizenii; assay: Antimicrobial activity against Bacillus subtilis subsp. spizizenii; format: functional
Outline: (§1)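 MIC by twofold serial dilution in duplicate, top concentration 50 μg/mL. Test strains were B. subtilis subsp. spizizenii DSM 347, E. coli DSM 498 and S. cerevisiae DSM 70449. Growth was scored after 48 h at each strain's optimal growth temperature. Gentamycin and nystatin served as controls.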

[2] = system: Saccharomyces cerevisiae; assay: Antimicrobial activity against Saccharomyces cerevisiae; format: functional, organism-based; outline: as §1
[3] = system: Escherichia coli; assay: Antimicrobial activity against Escherichia coli; format: functional, organism-based; outline: as §1

| MIC [1] [µg/mL] | SMILES | Activity [1] | Activity [2] | Activity [3] |
| --- | --- | --- | --- | --- |
|  | O=C(O)CC[C@@H]1NC(=O)[C@@H]2CCCN2C(=O)[C@H](CCC(=O)O)NC(=O)[C@@H]2CCCN2C1=O (cyclo(EPEP)) | inactive | inactive | inactive |
|  | O=C1NCC(=O)N2CCC[C@@H]12 | inactive | inactive | inactive |
|  | C[C@@H]1NC(=O)[C@@H]2C[C@@H](O)CN2C1=O | inactive | inactive | inactive |
|  | O=C1CCCNC(=O)CN1 | inactive | inactive | inactive |
| 50 (≈ 177 µM) | O=C(O)CC[C@@H]1NC(=O)[C@@H]2CCCN2C(=O)CNC1=O (cyclo(Glu-Gly-Pro)) |  | inactive | inactive |
| 25 (≈ 67.5 µM) | O=C(O)CC[C@@H]1NC(=O)[C@@H]2CCCN2C(=O)[C@H](CO)NC(=O)CNC1=O (cyclo(EGSP)) |  | inactive | inactive |
|  | O=C1[C@@H]2C[C@@H](O)CN2C(=O)[C@@H]2CCCN12 | inactive | inactive | inactive |
|  | C[C@@H]1NC(=O)[C@H]2C[C@@H](O)CN2C1=O | inactive | inactive | inactive |

From ChEMBL document CHEMBL1151255, “Cyclic peptides from a Ruegeria strain of bacteria associated with the sponge Suberites domuncula” (2004)
